Results published in ChEMBL document CHEMBL5036308, “Chiral Alkyl Groups at Position 3(1') of Pyropheophorbide-a Specify Uptake and Retention by Tumor Cells and Are Essential for Effective Photodynamic Therapy” (J Med Chem, 2021).
Active and inactive are the calls of the source. The rule behind the calls is not given here.

Experiments:
[1] = Drug uptake in human HN-T1 cells assessed as drug internalization at 1600 nM incubated for 24 hrs in presence of 10% fetal bovine serum measured after 24 hrs chase period by fluorescent microscopy; format: ADME, cell-based; details: hnt1, 24 h, 1.6 µM
[2] = Drug uptake in human HN-143 T-EC cells assessed as drug retention at 1600 nM incubated for 24 hrs in presence of 10% fetal bovine serum measured after 72 hrs chase period by fluorescent microscopy imaging based analysis; format: ADME, cell-based; details: 1.6 µM
How it was run: (§1)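 Cells incubated 24 h in medium with 10% serum and 1600 nM PS, then chased in PS-free medium for up to 72 h with daily medium changes. Cellular PS was measured daily by fluorescence microscopy; net fluorescence intensity per full image frame was quantified in arbitrary units.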

[3] = Drug uptake in human HN-143 T-EC cells assessed as drug retention at 1600 nM incubated for 24 hrs in presence of 10% fetal bovine by fluorescent microscopy imaging based analysis; format: ADME, cell-based; details: 1.6 µM; how it was run: as §1
[4] = Drug uptake in human HN-143-T-EC cells assessed as drug retention in mitochondria measured after 72 hrs chase period by fluorescent microscopy; format: ADME
[5] = Lipophilicity, logP of the compound; format: physicochemical; details: octanol/water
[6] = Drug uptake in human HN-143-T-EC cells assessed as drug retention in endoplasmic reticulum measured after 72 hrs by fluorescent microscopy; format: ADME, cell-based
[7] = Drug uptake in human FaDu-124 cell membrane assessed as drug internalization at 1600 nM incubated for 30 mins at 37 degC; format: ADME, cell-based; details: fadu-124, 0.5 h, 1.6 µM
How it was run: (§2)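 FaDu-124 cells, 30 min on ice in serum-free DMEM with 1600 nM PS, then cell-associated fluorescence imaged. For diffusion into cells, cultures were then held 30 min at 37°C in fresh serum-free medium and imaged again.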

[8] = test system: FaDu-124; test: Binding affinity to human FaDu-124 cell membrane surface measured at 1600 nM incubated for 30 mins at 0 degC; format: tissue-based; how it was run: as §2
[9] = Drug uptake in human HN-85 T-EC cells assessed as drug retention at 1600 nM incubated for 24 hrs in presence of 10% fetal bovine serum measured after 24 hrs chase period by fluorescent microscopy; format: ADME, cell-based; details: 1.6 µM
[10] = Drug uptake in human HNT1 cells assessed as drug retention at 1600 nM incubated for 24 hrs in presence of 10% fetal bovine serum measured after 24 hrs chase period by fluorescent microscopy; format: ADME, cell-based; details: hnt1, 24 h, 1.6 µM
[11] = test system: HN-143 T-EC; test: Binding affinity to human HN-143 T-EC cell membrane surface measured at 1600 nM incubated for 30 min; format: tissue-based
[12] = Photoreactivation in human HN-85 T-EC cells at 100 to 400 nM in presence of 10% fetal bovine serum under 3 J/cm^2 light for 9 mins measured after 24 hrs by Western blotting analysis; details: 0.15 h, 0.4 µM
[13] = Drug uptake in human HN-143 T-EC cells assessed as slow release by measuring drug retention at 1600 nM incubated for 24 hrs in presence of 10% fetal bovine serum measured after 48 hrs chase period by fluorescent microscopy imaging based analysis; format: ADME, cell-based; details: 1.6 µM; how it was run: as §1
[14] = Drug uptake in human TEC-1 cells assessed as drug retention at 1600 nM incubated for 24 hrs in presence of 10% fetal bovine serum measured after 48 hrs chase period by fluorescent microscopy; format: ADME, cell-based; details: tec-1, 48 h, 1.6 µM
How it was run: (§3)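 Confluent cultures (e.g. HN-77 T-EC, p 13) incubated 24 h in RPMI + 10% FBS with 1600 nM PS, then 48 h chase in RPMI + 10% FBS. Fluorescence images recorded and net fluorescence intensity quantified.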

[15] = Drug uptake in human HN-90 T-EC cells assessed as drug retention at 1600 nM incubated for 24 hrs in presence of 10% fetal bovine serum measured after 72 hrs chase period by fluorescent microscopy imaging based analysis; format: ADME, cell-based; details: 1.6 µM; how it was run: as §1
[16] = Drug uptake in human L237 cells assessed as drug retention at 1600 nM incubated for 24 hrs in presence of 10% fetal bovine serum measured after 48 hrs chase period by fluorescent microscopy; format: ADME, cell-based; details: l237, 48 h, 1.6 µM; how it was run: as §3
[17] = Drug uptake in human TEC-21 cells assessed as drug retention at 1600 nM incubated for 24 hrs in presence of 10% fetal bovine serum measured after72 hrs chase period by fluorescent microscopy imaging based analysis; format: ADME, cell-based; details: tec-21, 72 h, 1.6 µM; how it was run: as §1
[18] = Drug uptake in human HN-77 T-EC cells assessed as drug retention at 1600 nM incubated for 24 hrs in presence of 10% fetal bovine serum measured after 48 hrs chase period by fluorescent microscopy; format: ADME, cell-based; details: 1.6 µM; how it was run: as §3
[19] = Drug uptake in human HNT1 cells assessed as drug retention at 1600 nM incubated for 24 hrs in presence of 10% fetal bovine serum measured after 48 hrs chase period by fluorescent microscopy; format: ADME, cell-based; details: hnt1, 48 h, 1.6 µM
[20] = Drug uptake in human HNT1 cells with CFSE-labeled HN-101 T-Fb assessed as drug retention at 1600 nM incubated for 24 hrs in presence of 10% fetal bovine serum measured after 24 hrs chase period by fluorescent microscopy; format: ADME, cell-based; details: hnt1, 24 h, 1.6 µM
How it was run: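 Co-cultures of HNT1 cells (p 103) with CFSE-labeled HN-101 T-Fb on collagen-1 matrix; 24 h in DMEM + 10% FBS with 1600 nM PS, then 24 h chase in PS-free medium; cell-associated fluorescence imaged by microscopy.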

[21] = Photoreactivation in human TEC21 cells assessed as STAT3cross-linking in presence of 10% fetal bovine serum under 665 nm light for 9 mins measured after 24 hrs by immune blot analysis; format: cell-based; details: tec-21, 0.15 h
How it was run: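 TEC-21 cells (p 8) treated 24 h in RPMI + 10% FBS with PS, imaged, chased 48 h in RPMI + 10% FBS, then irradiated 9 min with 665 nm light (6 mW/cm²). Cells were extracted immediately and immunoblotted for STAT3 crosslinking, EGFR and phospho-p38 MAPK.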

[22] = Drug uptake in human FaDu-124 cells assessed as drug retention at 1600 nM incubated for 24 hrs in presence of 10% fetal bovine serum measured after 48 hrs chase period by fluorescent microscopy; format: ADME, cell-based; details: fadu-124, 48 h, 1.6 µM
[23] = Drug uptake in human FaDu clone 49 cells assessed as drug retention at 1600 nM incubated for 24 hrs in presence of 10% fetal bovine serum measured after 72 hrs chase period by fluorescent microscopy imaging based analysis; format: ADME, cell-based; details: fadu clone 49, 72 h, 1.6 µM; how it was run: as §1
[24] = Drug uptake in human HN-T1 cells assessed as drug retention at 1600 nM incubated for 24 hrs in presence of 10% fetal bovine serum measured after 72 hrs chase period by fluorescent microscopy imaging based analysis; format: ADME, cell-based; details: hnt1, 72 h, 1.6 µM; how it was run: as §1
[25] = Drug uptake in human HN-142 T-EC cells assessed as drug retention at 1600 nM incubated for 24 hrs in presence of 10% fetal bovine serum measured after 48 hrs chase period by fluorescent microscopy; format: ADME, cell-based; details: 1.6 µM; how it was run: as §3

| Drug uptake [2] | Drug uptake [3] | Drug uptake [4] | Drug uptake [6] | Drug uptake [7] | Structure (SMILES) | Activity [8] | further results |
| --- | --- | --- | --- | --- | --- | --- | --- |
| Active | Active | Active | Active |  | CCCCCCOC(CCC)c1c(C)c2cc3nc(c4c5[nH]c(cc6nc(cc1[nH]2)C(C)=C6CC)c(C)c5C(=O)C4)[C@@H](CCC(=O)O)C3C (stereo partly drawn) |  | logP [5]: 6.01 |
| Active |  | Active | Active | Active | CCCCCCOC(C)c1c(C)c2cc3nc(c4c5[nH]c(cc6nc(cc1[nH]2)C(C)=C6CC)c(C)c5C(=O)C4)[C@@H](CCC(=O)OC)C3C (stereo partly drawn) | Active |  |
| Active |  |  |  | Active | CCCCCCSC(C)c1c(C)c2cc3nc(c4c5[nH]c(cc6nc(cc1[nH]2)C(C)=C6CC)c(C)c5C(=O)C4)[C@@H](CCC(=O)OC)C3C (stereo partly drawn) | Active |  |
| Active | Active | Active | Active |  | CCCCC(C)OC(C)c1c(C)c2cc3nc(c4c5[nH]c(cc6nc(cc1[nH]2)C(C)=C6CC)c(C)c5C(=O)C4)[C@@H](CCC(=O)O)C3C (stereo partly drawn) |  | Drug uptake [9]: Not Active; Drug uptake [10]: Active; Activity [11]: Active |

The next lines start with the compound.

| Structure (SMILES) | Drug uptake [2] | Drug uptake [3] | Drug uptake [4] | Drug uptake [6] | Drug uptake [7] | Activity [8] | further results |
| --- | --- | --- | --- | --- | --- | --- | --- |
| CCCCc1c(C)c2cc3nc(c4c5[nH]c(cc6nc(cc1[nH]2)C(C)=C6CC)c(C)c5C(=O)C4)[C@@H](CCC(=O)O)C3C (stereo partly drawn) |  |  |  |  |  |  | Drug uptake [1]: Active |
| CCCCC(C)OC(C)c1c(C)c2cc3nc(c4c5[nH]c(cc6nc(cc1[nH]2)C(C)=C6CC)c(C)c5C(=O)C4)[C@@H](CCC(=O)OC)C3C (stereo partly drawn) | Active |  | Active | Active |  |  | Drug uptake [9]: Not Active; Drug metabolism [12]: Metabolite_Detected; Drug uptake [13]: Active |
| CCCCc1c(C)c2cc3nc(c4c5[nH]c(cc6nc(cc1[nH]2)C(C)=C6CC)c(C)c5C(=O)C4)[C@@H](CCC(=O)OC)C3C (stereo partly drawn) |  |  |  |  |  |  | Drug uptake [1]: Active |
| CCCCCCOC(C)c1c(C)c2cc3nc(c4c5[nH]c(cc6nc(cc1[nH]2)C(C)=C6CC)c(C)c5C(=O)C4)[C@@H](CCC(=O)O)C3C (stereo partly drawn) | Active | Active | Active |  | Active | Active | Drug uptake [14]: Not Active; Drug uptake [15]: Active; Drug uptake [16]: Not Active; Drug uptake [17]: Active; Drug uptake [18]: Not Active; Drug uptake [19]: Not Active; Drug uptake [10]: Not Active; Drug uptake [20]: Active; logP [5]: 6.01; Activity [21]: 0.4%; Drug uptake [22]: Not Active; Drug uptake [23]: Active; Drug uptake [24]: Active; Drug uptake [25]: Not Active |
| C=Cc1c(C)c2cc3nc(c4c5[nH]c(cc6nc(cc1[nH]2)C(C)=C6CC)c(C)c5C(=O)C4)[C@@H](CCC(=O)O)C3C (stereo partly drawn) |  |  |  |  |  | inactive |  |
